ChEMBL document CHEMBL5346932, “Structure-activity relationships of actively FhuE transported rifabutin derivatives with potent activity against Acinetobacter baumannii” (Eur J Med Chem, 2023)
Converted amounts (≈) assume the structure as drawn.

Columns and labels:
[1] = system: Acinetobacter baumannii; test: Antibacterial activity against Acinetobacter baumannii HUMC1 cultured in RPMI 1640 medium supplemented with 10% FCS assessed as bacterial growth inhibition incubated for 20 hrs by CLSI based microbroth dilution method; type: functional; conditions: Acinetobacter baumannii, HUMC1, 20 h, read-out: MIC
Summary of the method: (§1)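 CLSI broth microdilution in RPMI 1640 + 10% FCS in place of CAMHB. Compounds in 2-fold dilution series; inoculum 5×10^5 CFU/mL. Plates held static at 35 °C for 20 h. MIC read visually as the lowest concentration with no visible growth. […] is the reciprocal of this MIC.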

[2] = system: Staphylococcus aureus; test: Antibacterial activity against Staphylococcus aureus USA300 UAMS-1625 assessed as bacterial growth inhibition incubated for 20 hrs by CLSI based microbroth dilution method; type: functional
Summary of the method: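 CLSI broth microdilution in CAMHB against S. aureus USA300 UAMS-1625. Compounds in 2-fold dilution series; inoculum 5×10^5 CFU/mL. Incubated without shaking at 35 °C for 20 h. MIC read visually as the lowest concentration preventing visible growth. Fold changes are relative to the rifabutin MIC.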

[3] = system: Acinetobacter baumannii; test: Antibacterial activity against Acinetobacter baumannii HUMC1 harboring FhuE deletion mutant assessed as bacterial growth inhibition incubated for 20 hrs by CLSI based microbroth dilution method; type: functional
Summary of the method: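 Microbroth dilution per CLSI in RPMI 1640 + 10% FCS (in place of CAMHB). Compounds as 2-fold serial dilutions; inoculum 5×10^5 CFU/mL of previously described HUMC1-derived mutant strains. Incubated static at 35 °C for 20 h. MIC read visually as lowest concentration preventing visible growth.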

[4] = Inhibition of transcription in Acinetobacter baumannii HUMC1 using pVT784 as reporter plasmid preincubated for 30 mins followed by reporter plasmid addition and measured after 60 mins by Nano-Glo luciferase assay; type: functional
Summary of the method: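 Cell-free transcription/translation used A. baumannii HUMC1 extract at 1.2 mg/mL, with extract from 2xYT+P culture after a run-off step and dialysis at pH 8.2. Compound was preincubated with extract for 30 min on ice. Reporter plasmid (0.5 nM) was then added and luminescence read after 60 min at 25 °C. Compounds were tested at 8 to 0.002 mg/L in triplicate. IC50 was fit from no-compound-normalized signal.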

[5] = Drug accumulation in wild type Acinetobacter baumannii HUMC1 cultured in iron-rich CAMHB media at >=0.05 uM incubated for 10 mins by LC-MS/MS analysis; type: ADME
Summary of the method: (§2)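 5 mL of suspension was dosed from DMSO stocks (0.002–5 mM) and shaken at 150 rpm for 10 min at 37 °C. Cells were pelleted, washed, and lysed (sucrose/EDTA). LC-MS/MS MRM quantitation used caffeine-normalized standard curves in spiked lysate. Reported as amount per 5 mL; n≥2 independent replicates.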

[6] = Drug accumulation in Acinetobacter baumannii HUMC1 harboring fhuE deletion mutant cultured in iron-rich CAMHB media at <0.02 uM incubated for 10 mins by LC-MS/MS analysis; type: ADME; conditions: BLD = below limit of detection
Summary of the method: (§3)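 5 mL suspension dosed from DMSO stocks (0.002–5 mM), 10 min at 37 °C, 150 rpm. Cells pelleted, washed in TBS and sucrose buffers, lysed, extracted with formic acid/CH3CN/CH3OH. LC-MS/MS MRM quantification against spiked-matrix standards, caffeine internal standard. Reported as ng per 5 mL suspension; n ≥ 2 independent replicates, mean ± SEM.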

[7] = Drug accumulation in Acinetobacter baumannii HUMC1 harboring fhuE deletion mutant cultured in iron-limited RPMI medium supplemented with 10% FCS at <0.02 uM incubated for 10 mins by LC-MS/MS analysis; type: ADME; conditions: BLD = below limit of detection; summary of the method: as §3
[8] = Drug accumulation in Acinetobacter baumannii HUMC1 harboring fhuE deletion mutant cultured in iron-rich CAMHB media at 0.5 to 5 uM incubated for 10 mins by LC-MS/MS analysis; type: ADME; conditions: dose 0.5-5 µM; summary of the method: as §3
[9] = Drug accumulation in Acinetobacter baumannii HUMC1 harboring fhuE deletion mutant cultured in iron-limited RPMI medium supplemented with 10% FCS at 0.5 to 5 uM incubated for 10 mins by LC-MS/MS analysis; type: ADME; conditions: dose 0.5-5 µM; summary of the method: as §3
[10] = Drug accumulation in wild type Acinetobacter baumannii HUMC1 cultured in iron-limited RPMI medium supplemented with 10% FCS at 0.002 to 0.02 uM incubated for 10 mins by LC-MS/MS analysis; type: ADME; conditions: dose 0.002-0.02 µM; summary of the method: as §2
[11] = Drug accumulation in cytoplasm of Acinetobacter baumannii HUMC1 cultured in iron-limited RPMI medium supplemented with 10% FCS measured per 5 ml of culture medium at 0.005 uM incubated for 10 mins by LC-MS/MS analysis; type: ADME, subcellular
Summary of the method: (§4)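 The periplasm was released by cold 0.5 mM MgSO4 shock. Cells were then sonicated and DNase-treated, and a 30000 g spin separated cytoplasm from the membrane pellet. Fractions were quantified by LC-MS/MS against standard curves. Reported as ng per 5 mL; n = 4 in duplicate.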

[12] = Drug accumulation in periplasm of Acinetobacter baumannii HUMC1 cultured in iron-limited RPMI medium supplemented with 10% FCS measured per 5 ml of culture medium at 0.005 uM incubated for 10 mins by LC-MS/MS analysis; type: ADME, subcellular; summary of the method: as §4
[13] = Drug accumulation in membrane of Acinetobacter baumannii HUMC1 cultured in iron-limited RPMI medium supplemented with 10% FCS measured per 5 ml of culture medium at 0.005 uM incubated for 10 mins by LC-MS/MS analysis; type: ADME, cell membranes; summary of the method: as §4
[14] = Drug accumulation in Acinetobacter baumannii HUMC1 cultured in iron-limited RPMI medium supplemented with 10% FCS measured per 5 ml of culture medium at 0.005 uM incubated for 10 mins by LC-MS/MS analysis; type: ADME; summary of the method: as §4
[15] = Drug accumulation in cytoplasm of Acinetobacter baumannii HUMC1 cultured in iron-limited RPMI medium supplemented with 10% FCS at 0.005 uM incubated for 10 mins by LC-MS/MS analysis; type: ADME, subcellular; summary of the method: as §4
[16] = Drug accumulation in membrane of Acinetobacter baumannii HUMC1 cultured in iron-limited RPMI medium supplemented with 10% FCS at 0.005 uM incubated for 10 mins by LC-MS/MS analysis; type: ADME, cell membranes; summary of the method: as §4
[17] = Drug accumulation in periplasm of Acinetobacter baumannii HUMC1 cultured in iron-limited RPMI medium supplemented with 10% FCS at 0.005 uM incubated for 10 mins by LC-MS/MS analysis; type: ADME, subcellular; summary of the method: as §4
[18] = system: Acinetobacter baumannii; test: Antibacterial activity against Acinetobacter baumannii HUMC1 cultured in iron-limited RPMI medium supplemented with 10% FCS assessed as inverse MIC incubated for 20 hrs by CLSI based microbroth dilution method; type: functional; summary of the method: as §1
[19] = Drug accumulation in Acinetobacter baumannii HUMC1 cultured in iron-limited RPMI medium supplemented with 10% FCS measured per 5 ml of culture medium at 0.05 uM incubated for 10 mins by LC-MS/MS analysis; type: ADME; summary of the method: as §2

Structure (SMILES): CO[C@H]1/C=C/O[C@@]2(C)Oc3c(C)c(O)c4c(c3C2=O)C2=NC3(CCN(CC(C)C)CC3)NC2=C(NC(=O)/C(C)=C\C=C\[C@H](C)[C@H](O)[C@@H](C)[C@@H](O)[C@@H](C)[C@H](OC(C)=O)[C@@H]1C)C4=O [RIFABUTIN]
- MIC [1]: 0.001 µg/mL (≈ 0.00118 µM)
- MIC [2]: 0.016 µg/mL (≈ 0.0189 µM)
- MIC [3]: 0.5 µg/mL (≈ 0.59 µM)
- IC50 [4]: 0.07 µg/mL (≈ 0.0826 µM)
- Drug uptake [5]: Active
- Drug uptake [6]: Bld
- Drug uptake [7]: Bld
- Drug uptake [8]: Active
- Drug uptake [9]: Active
- Drug uptake [10]: Active
- Drug uptake [11]: 0.02 ng
- Drug uptake [12]: 2.66 ng
- Drug uptake [13]: 0.69 ng
- Drug uptake [14]: 12.44 ng
- Drug uptake [15]: 79%
- Drug uptake [16]: 20%
- Drug uptake [17]: < 1%
- 1/MIC [18]: 1000 L/mg
- Drug uptake [19]: 36.08 pmol
